Results on 15 molecules are retold here after ChEMBL document CHEMBL1133154, “Inhibition of inducible nitric oxide synthase by acetamidine derivatives of hetero-substituted lysine and homolysine” (Bioorg Med Chem Lett, 2000).

Assay [1] addresses Nitric oxide synthase (inducible and endothelial) (Homo sapiens) (UniProt P35228+P29474). As to the kind of experiment: Ratio of Endothelial Nitric Oxide Synthase to Inducible nitric oxide synthase. Type of assay: protein assay.
The target of assay [2] is Nitric oxide synthase, inducible (Homo sapiens, UniProt P35228). As to the kind of experiment: Inhibition of human inducible nitric oxide synthase.
For assay [3], the target named is T1, Nitric oxide synthase 1 (Homo sapiens, UniProt P29475). As to the kind of experiment: Inhibition of human neuronal Nitric Oxide Synthase.
For assay [4], the target named is Nitric oxide sythases; iNOS & nNOS (Homo sapiens) (UniProt P29475+P35228). Description: Ratio of binding to Neuronal nitric oxide synthase and Inducible nitric oxide synthase. In kind it is protein assay.
In assay [5] the target is T2, Nitric oxide synthase 3 (Homo sapiens, UniProt P29474).
T2 sequence (P29474 whole entry): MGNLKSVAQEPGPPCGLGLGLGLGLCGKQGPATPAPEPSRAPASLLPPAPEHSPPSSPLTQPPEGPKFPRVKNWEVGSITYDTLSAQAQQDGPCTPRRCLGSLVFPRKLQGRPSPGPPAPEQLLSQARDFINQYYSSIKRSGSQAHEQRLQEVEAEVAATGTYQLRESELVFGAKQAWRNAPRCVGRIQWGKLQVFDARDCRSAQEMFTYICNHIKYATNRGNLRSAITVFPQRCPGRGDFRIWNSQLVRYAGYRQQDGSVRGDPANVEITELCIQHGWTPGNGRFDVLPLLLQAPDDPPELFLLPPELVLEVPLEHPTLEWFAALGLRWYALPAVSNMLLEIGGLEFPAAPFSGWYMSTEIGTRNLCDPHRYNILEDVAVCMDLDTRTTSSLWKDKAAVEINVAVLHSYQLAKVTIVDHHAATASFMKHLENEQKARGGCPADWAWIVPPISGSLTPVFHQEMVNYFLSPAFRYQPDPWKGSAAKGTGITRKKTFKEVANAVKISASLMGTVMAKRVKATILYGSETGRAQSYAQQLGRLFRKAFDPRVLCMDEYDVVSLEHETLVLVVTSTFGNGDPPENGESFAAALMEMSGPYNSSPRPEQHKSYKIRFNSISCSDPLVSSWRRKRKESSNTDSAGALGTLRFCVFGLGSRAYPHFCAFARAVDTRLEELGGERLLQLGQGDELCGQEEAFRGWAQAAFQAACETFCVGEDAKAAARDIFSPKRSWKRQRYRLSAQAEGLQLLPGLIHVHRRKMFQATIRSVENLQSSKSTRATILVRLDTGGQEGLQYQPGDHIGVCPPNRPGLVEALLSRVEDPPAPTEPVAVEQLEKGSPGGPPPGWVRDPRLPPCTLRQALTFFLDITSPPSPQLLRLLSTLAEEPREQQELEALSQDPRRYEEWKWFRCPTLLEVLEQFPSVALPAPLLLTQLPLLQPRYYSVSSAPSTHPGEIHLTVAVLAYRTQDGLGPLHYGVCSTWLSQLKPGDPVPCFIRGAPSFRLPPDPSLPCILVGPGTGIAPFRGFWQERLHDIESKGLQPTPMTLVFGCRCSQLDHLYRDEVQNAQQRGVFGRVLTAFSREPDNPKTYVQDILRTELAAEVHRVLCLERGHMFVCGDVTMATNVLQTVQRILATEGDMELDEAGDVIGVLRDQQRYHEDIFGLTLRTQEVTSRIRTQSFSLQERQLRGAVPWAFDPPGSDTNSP
As to the kind of experiment: Inhibition of human endothelial Nitric Oxide Synthase.

Assay [6] deals with T1, Nitric oxide synthase 1. As to the kind of experiment: Concentration required for inhibition of neuronal Nitric Oxide Synthase in human. Summed up:
(§1)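 Recombinant human NOS enzymes (endothelial or neuronal isoform) were tested in an oxyhaemoglobin assay. Readings were taken 15–30 min after inhibitor addition so that time-dependent inhibition could develop, and IC50 values were derived from those readings.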

The target in assay [7] is T2, Nitric oxide synthase 3. As to the kind of experiment: Concentration required for inhibition of endothelial Nitric Oxide Synthase in human. Summed up:
as §1

Sequence of Nitric oxide synthase, inducible (P35228 whole entry): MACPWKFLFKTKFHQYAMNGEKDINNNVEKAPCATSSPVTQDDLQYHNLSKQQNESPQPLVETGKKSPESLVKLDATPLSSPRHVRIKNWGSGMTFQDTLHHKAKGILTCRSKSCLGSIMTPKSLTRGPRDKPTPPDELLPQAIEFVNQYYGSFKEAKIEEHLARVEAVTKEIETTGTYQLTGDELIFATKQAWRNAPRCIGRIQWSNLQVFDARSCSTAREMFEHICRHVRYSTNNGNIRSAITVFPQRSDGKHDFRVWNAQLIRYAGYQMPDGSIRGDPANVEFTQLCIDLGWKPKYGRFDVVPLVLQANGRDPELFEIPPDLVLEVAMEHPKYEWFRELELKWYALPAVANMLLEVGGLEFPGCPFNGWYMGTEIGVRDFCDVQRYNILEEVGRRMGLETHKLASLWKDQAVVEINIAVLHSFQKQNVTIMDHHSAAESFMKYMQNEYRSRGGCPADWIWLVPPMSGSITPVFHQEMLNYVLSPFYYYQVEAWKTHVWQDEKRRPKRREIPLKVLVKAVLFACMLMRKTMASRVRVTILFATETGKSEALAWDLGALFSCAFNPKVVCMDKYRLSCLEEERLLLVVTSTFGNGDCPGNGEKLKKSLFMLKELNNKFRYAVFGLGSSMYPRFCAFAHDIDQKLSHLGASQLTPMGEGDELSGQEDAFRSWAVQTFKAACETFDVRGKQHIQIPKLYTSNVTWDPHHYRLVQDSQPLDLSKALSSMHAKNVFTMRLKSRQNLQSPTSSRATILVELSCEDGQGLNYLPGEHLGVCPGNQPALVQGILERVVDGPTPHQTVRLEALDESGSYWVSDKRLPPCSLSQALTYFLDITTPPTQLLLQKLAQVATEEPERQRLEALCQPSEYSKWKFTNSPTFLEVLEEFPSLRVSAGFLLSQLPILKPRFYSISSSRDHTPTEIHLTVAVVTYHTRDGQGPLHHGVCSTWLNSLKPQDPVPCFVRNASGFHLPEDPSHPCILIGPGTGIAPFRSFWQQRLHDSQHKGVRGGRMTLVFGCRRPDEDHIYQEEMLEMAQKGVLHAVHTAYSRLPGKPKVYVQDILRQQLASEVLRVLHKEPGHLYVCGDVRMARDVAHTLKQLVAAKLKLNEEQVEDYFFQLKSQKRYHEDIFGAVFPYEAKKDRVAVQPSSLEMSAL
T1 sequence (P29475 whole entry): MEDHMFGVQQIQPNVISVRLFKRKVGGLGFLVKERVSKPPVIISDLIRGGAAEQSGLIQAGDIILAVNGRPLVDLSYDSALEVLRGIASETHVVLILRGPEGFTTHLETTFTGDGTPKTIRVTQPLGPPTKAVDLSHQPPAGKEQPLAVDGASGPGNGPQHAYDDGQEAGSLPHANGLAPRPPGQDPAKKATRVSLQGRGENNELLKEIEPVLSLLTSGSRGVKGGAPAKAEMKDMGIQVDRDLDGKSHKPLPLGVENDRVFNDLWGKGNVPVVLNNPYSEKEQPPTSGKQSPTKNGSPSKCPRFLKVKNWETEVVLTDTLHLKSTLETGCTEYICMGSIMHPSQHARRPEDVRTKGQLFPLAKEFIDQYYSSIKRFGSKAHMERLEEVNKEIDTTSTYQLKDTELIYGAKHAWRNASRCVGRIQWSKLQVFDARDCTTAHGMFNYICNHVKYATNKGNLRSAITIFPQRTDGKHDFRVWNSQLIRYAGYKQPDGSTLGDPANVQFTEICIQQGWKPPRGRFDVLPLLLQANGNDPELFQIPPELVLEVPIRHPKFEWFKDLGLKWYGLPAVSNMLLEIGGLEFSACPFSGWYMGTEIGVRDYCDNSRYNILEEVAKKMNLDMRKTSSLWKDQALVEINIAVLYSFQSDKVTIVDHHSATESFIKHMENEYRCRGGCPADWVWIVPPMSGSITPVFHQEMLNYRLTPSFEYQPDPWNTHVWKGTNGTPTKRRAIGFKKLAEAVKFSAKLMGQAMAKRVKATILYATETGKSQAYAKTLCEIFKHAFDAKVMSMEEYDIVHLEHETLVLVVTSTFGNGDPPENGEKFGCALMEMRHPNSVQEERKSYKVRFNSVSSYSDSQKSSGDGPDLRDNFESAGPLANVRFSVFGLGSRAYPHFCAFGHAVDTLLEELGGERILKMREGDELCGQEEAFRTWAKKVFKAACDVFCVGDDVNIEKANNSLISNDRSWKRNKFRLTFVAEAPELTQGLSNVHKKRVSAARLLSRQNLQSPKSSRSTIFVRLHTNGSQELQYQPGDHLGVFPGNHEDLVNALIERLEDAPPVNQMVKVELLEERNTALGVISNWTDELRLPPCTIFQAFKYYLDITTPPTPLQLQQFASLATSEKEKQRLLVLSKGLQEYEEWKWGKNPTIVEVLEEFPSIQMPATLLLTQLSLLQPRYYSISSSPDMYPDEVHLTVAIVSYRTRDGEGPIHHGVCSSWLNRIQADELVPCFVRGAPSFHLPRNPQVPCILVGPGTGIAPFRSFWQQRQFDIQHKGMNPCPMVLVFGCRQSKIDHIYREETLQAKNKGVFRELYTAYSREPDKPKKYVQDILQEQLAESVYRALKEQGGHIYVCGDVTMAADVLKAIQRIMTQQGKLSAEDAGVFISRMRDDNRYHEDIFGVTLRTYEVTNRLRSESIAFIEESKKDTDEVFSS
Sequence of Nitric oxide sythases; iNOS & nNOS (Homo sapiens) (P29475 whole entry, looked up): as the sequence (P29475 whole entry) above
Sequence of Nitric oxide sythases; iNOS & nNOS (Homo sapiens) (P35228 whole entry, looked up): as the sequence (P35228 whole entry) above

For `CC(=N)NCCOCCC(N)C(=O)O` (stereo not given), the values for the Ratio in assay [1] and in assay [4] were 51 and 5, respectively. The values for the IC50 (in assay [2]; at Nitric oxide synthase 1 [3]; on Nitric oxide synthase 3 [5]) were 1.4 µM, 6 µM and 72 µM, respectively.
In the case of `CC(=N)NCCCC[C@@H](N)C(=O)O`, the Ratio amounted to 49 in assay [1] and 23 in assay [4]. In addition, the IC50 in assay [2] was 1.6 µM; at Nitric oxide synthase 1 [3], 37 µM; against Nitric oxide synthase 3 [5], 78 µM.
Consider `CC(=N)NCCCOC[C@H](N)C(=O)O`, for which the IC50 (in assay [2]; against Nitric oxide synthase 1 [3]; against Nitric oxide synthase 3 [5]) was > 100 µM each time.
In the case of `CC(=N)NCCSCC[C@@H](N)C(=O)O`, the Ratio in assay [1] and in assay [4] was > 17 throughout. Further, the IC50 in assay [2] was 5.9 µM; against Nitric oxide synthase 1 [3], > 100 µM; against Nitric oxide synthase 3 [5] it was > 100 µM.
On to `CC(=N)NCCCSC[C@H](N)C(=O)O`, for which the results for the IC50 (in assay [2]; against Nitric oxide synthase 1 [3]; against Nitric oxide synthase 3 [5]) were 62 µM, > 100 µM and > 100 µM, respectively.
Take `CC(=N)NCCCCCC(N)C(=O)O` (stereo not given): the Ratio in assay [1] and in assay [4] was > 5 throughout. The IC50 was 20 µM in assay [2], > 100 µM at Nitric oxide synthase 1 [3] and > 100 µM at Nitric oxide synthase 3 [5].
For `CC(=N)NCCOC[C@H](N)C(=O)O`, the Ratio in assay [1] was 11; in assay [4], 10. The IC50 in assay [2] was 1.2 µM; at Nitric oxide synthase 1 [3] it was 11.6 µM; against Nitric oxide synthase 3 [5], 13 µM.
As to `CC(=N)NCC[S+]([O-])CCC(N)C(=O)O` (stereo not given), the IC50 (in assay [2]; at Nitric oxide synthase 1 [3]; against Nitric oxide synthase 3 [5]) was > 100 µM throughout.
Regarding `CC(=N)NCCS(=O)(=O)CCC(N)C(=O)O` (stereo not given), the IC50 (in assay [2]; at Nitric oxide synthase 1 [6]; at Nitric oxide synthase 3 [5]) was > 100 µM throughout.
As for `CC(=N)NCCS(=O)(=O)C[C@@H](N)C(=O)O`, the Ratio in assay [1] was > 125; in assay [4], 78. Further, the IC50 was 8 µM in assay [2], 630 µM on Nitric oxide synthase 1 [3] and > 1000 µM against Nitric oxide synthase 3 [5].
Turning to `CC(=N)NCC[S+]([O-])C[C@@H](N)C(=O)O` (stereo not given in full), the figures for the Ratio in assay [1] and in assay [4] were 19 and 9, respectively. In addition, the 50% inhibitory concentration (IC50) in assay [2] worked out at 8 µM; at Nitric oxide synthase 1 [3], 68 µM; against Nitric oxide synthase 3 [5], 155 µM.
On to `CC(=N)NCCSC[C@@H](N)C(=O)O`, for which the half-inhibitory concentration (IC50) against Nitric oxide synthase 3 [7] turned out to be 40 µM; in assay [2] it was 0.7 µM; on Nitric oxide synthase 1 [3], 13.2 µM. The results for the Ratio in assay [1] and in assay [4] were 57 and 19, respectively.
With `CC(=N)NCCCS(=O)(=O)C[C@H](N)C(=O)O`, the IC50 (in assay [2]; against Nitric oxide synthase 1 [3]; against Nitric oxide synthase 3 [5]) was > 100 µM throughout.
Regarding `CC(=N)NCCSCC[C@H](N)C(=O)O` [GW-274150], the Ratio in assay [1] amounted to 333; in assay [4] it was 104. Besides, the IC50 in assay [2] was found to be 1.4 µM; at Nitric oxide synthase 1 [3] it was 145 µM; against Nitric oxide synthase 3 [5], 466 µM.
For `CC(=N)NCCSC[C@H](N)C(=O)O`, the figures for the Ratio in assay [1] and in assay [4] were > 18 and 10, respectively. Besides, the IC50 was 5.4 µM in assay [2], 53 µM at Nitric oxide synthase 1 [3] and > 100 µM on Nitric oxide synthase 3 [5].

For orientation: IC50 means the concentration that gives 50% inhibition.
